# Legend:
# Format in all cases: functional
# [1] = tested on: SNB-75; test: Growth inhibition of human SNB75 cells after 48 hrs by SRB assay; details: SNB-75, 48 h
# Procedure, shortened: (§1)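 NCI-60 panel protocol with adherent lines. Cells were seeded at 5,000–40,000 cells/well, depending on doubling time, and pre-incubated 24 h at 37 °C, 5% CO₂. Time-zero plates were TCA-fixed at drug addition. Drugs were dissolved in DMSO and exposed for 48 h. Cells were fixed with cold TCA (final 10%) for 60 min at 4 °C, stained with 0.4% SRB in 1% acetic acid for 10 min, solubilized with 10 mM trizma base, and read at A515.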
# [2] = tested on: BT-549; test: Growth inhibition of human BT549 cells after 48 hrs by SRB assay; details: BT-549, 48 h; procedure, shortened: as §1
# [3] = tested on: SF-539; test: Growth inhibition of human SF539 cells after 48 hrs by SRB assay; details: SF-539, 48 h; procedure, shortened: as §1
# [4] = tested on: HOP-62; test: Growth inhibition of human HOP62 cells after 48 hrs by SRB assay; details: HOP-62, 48 h; procedure, shortened: as §1
# [5] = tested on: RXF 393; test: Growth inhibition of human […] cells after 48 hrs by SRB assay; details: RXF 393, 48 h; procedure, shortened: as §1
# [6] = tested on: 786-0; test: Growth inhibition of human 786-0 cells after 48 hrs by SRB assay; details: 786-0, 48 h; procedure, shortened: as §1
# [7] = tested on: PC-3; test: Growth inhibition of human PC3 cells after 48 hrs by SRB assay; details: PC-3, 48 h; procedure, shortened: as §1
# [8] = tested on: M14; test: Growth inhibition of human M14 cells after 48 hrs by SRB assay; details: M14, 48 h; procedure, shortened: as §1
# [9] = tested on: MDA-MB-435; test: Growth inhibition of human MDA-MB-435 cells after 48 hrs by SRB assay; details: MDA-MB-435, 48 h; procedure, shortened: as §1
# [10] = tested on: A498; test: Growth inhibition of human A498 cells after 48 hrs by SRB assay; details: A498, 48 h; procedure, shortened: as §1
# [11] = tested on: SNB-19; test: Growth inhibition of human SNB19 cells after 48 hrs by SRB assay; details: SNB-19, 48 h; procedure, shortened: as §1
# [12] = tested on: RPMI-8226; test: Growth inhibition of human RPMI8226 cells after 48 hrs by SRB assay; details: RPMI-8226, 48 h
# Procedure, shortened: (§2)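 Suspension leukemia lines were run in the NCI-60 SRB format. Cells were plated at 5,000–40,000 cells/well and pre-incubated 24 h at 37 °C, 5% CO₂, with time-zero plates fixed at drug addition. Drug exposure in DMSO-derived dilutions lasted 48 h. Settled cells were fixed with 80% TCA (final 16%), stained with 0.4% SRB, solubilized in 10 mM trizma base, and read at 515 nm. Percent growth was taken relative to the time-zero and control readings.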
# [13] = tested on: LOX IMVI; test: Growth inhibition of human LOXIMVI cells after 48 hrs by SRB assay; procedure, shortened: as §1
# [14] = tested on: SF-295; test: Growth inhibition of human SF295 cells after 48 hrs by SRB assay; details: SF-295, 48 h; procedure, shortened: as §1
# [15] = tested on: SF-268; test: Growth inhibition of human SF268 cells after 48 hrs by SRB assay; details: SF-268, 48 h; procedure, shortened: as §1
# [16] = tested on: MOLT-4; test: Growth inhibition of human MOLT4 cells after 48 hrs by SRB assay; details: MOLT-4, 48 h; procedure, shortened: as §2
# [17] = tested on: OVCAR-3; test: Growth inhibition of human OVCAR-3 cells after 48 hrs by SRB assay; details: OVCAR-3, 48 h; procedure, shortened: as §1
# [18] = tested on: TK-10; test: Growth inhibition of human TK10 cells after 48 hrs by SRB assay; details: TK-10, 48 h
# Procedure, shortened: (§3)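 NCI 60-cell panel, five-dose format: cells plated at 5,000–40,000/well by doubling time, preincubated 24 h at 37 °C, 5% CO2; time-zero plates TCA-fixed. Compound dissolved in DMSO, five concentrations (0.01, 0.1, 1, 10, 100 µM) plus control, 48 h. Cells fixed with cold TCA, stained with 0.4% SRB in 1% acetic acid, bound dye solubilized in 10 mM trizma base, absorbance at 515 nm. GI50 taken from [(Ti–Tz)/(C–Tz)]×100 = 50.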
# [19] = tested on: ACHN; test: Growth inhibition of human ACHN cells after 48 hrs by SRB assay; procedure, shortened: as §1
# [20] = tested on: HCT-116; test: Growth inhibition of human HCT116 cells after 48 hrs by SRB assay; details: HCT-116, 48 h; procedure, shortened: as §1
# [21] = tested on: MDA-MB-231; test: Growth inhibition of human MDA-MB-231 cells after 48 hrs by SRB assay; details: MDA-MB-231, 48 h; procedure, shortened: as §1
# [22] = tested on: MCF7; test: Growth inhibition of human MCF7 cells after 48 hrs by SRB assay; details: MCF7, 48 h; procedure, shortened: as §1
# [23] = tested on: MDA-MB-468; test: Growth inhibition of human MDA-MB-468 cells after 48 hrs by SRB assay; details: MDA-MB-468, 48 h; procedure, shortened: as §1
# [24] = tested on: UACC-257; test: Growth inhibition of human UACC257 cells after 48 hrs by SRB assay; details: UACC-257, 48 h; procedure, shortened: as §3
# [25] = tested on: CAKI-1; test: Growth inhibition of human Caki1 cells after 48 hrs by SRB assay; details: CAKI-1, 48 h; procedure, shortened: as §1
# [26] = tested on: K562; test: Growth inhibition of human K562 cells after 48 hrs by SRB assay; details: K562, 48 h; procedure, shortened: as §2
# [27] = Growth inhibition of human Hs 578T cells after 48 hrs by SRB assay; procedure, shortened: as §1
# [28] = read-out: LC50 (the source's name)
smiles,measurement,setting,value
COc1ccc(C2CC(c3nc4ccccc4[nH]3)=NN2c2ccccc2)cc1OC (stereo unspecified),GI50,[1],11 µM
same,TGI,[1],47.4 µM
same,CC50,[1]; [28],> 100 µM
same,GI50,[2],10.3 µM
same,TGI,[2],69 µM
same,CC50,[2]; [28],> 100 µM
same,GI50,[3],15 µM
same,TGI,[3],38.6 µM
same,CC50,[3]; [28],99.5 µM
same,GI50,[4],19.9 µM
same,TGI,[4],> 100 µM
same,CC50,[4]; [28],> 100 µM
same,GI50,[5],13.4 µM
same,TGI,[5],36.1 µM
same,CC50,[5]; [28],97 µM
same,GI50,[6],24.2 µM
same,TGI,[6],> 100 µM
same,CC50,[6]; [28],> 100 µM
same,GI50,[7],6.27 µM
same,TGI,[7],49 µM
same,CC50,[7]; [28],> 100 µM
same,GI50,[8],16.1 µM
same,TGI,[8],> 100 µM
same,CC50,[8]; [28],> 100 µM
same,GI50,[9],4.15 µM
same,TGI,[9],> 100 µM
same,CC50,[9]; [28],> 100 µM
same,GI50,[10],5.14 µM
same,TGI,[10],58.1 µM
same,CC50,[10]; [28],> 100 µM
same,GI50,[11],26.6 µM
same,TGI,[11],> 100 µM
same,CC50,[11]; [28],> 100 µM
same,GI50,[12],2.76 µM
same,TGI,[12],10.3 µM
same,CC50,[12]; [28],76.6 µM
same,GI50,[13],5.1 µM
same,TGI,[13],21.7 µM
same,CC50,[13]; [28],62.9 µM
same,GI50,[14],5.98 µM
same,TGI,[14],51.4 µM
same,CC50,[14]; [28],> 100 µM
same,GI50,[15],21.3 µM
same,TGI,[15],> 100 µM
same,CC50,[15]; [28],> 100 µM
same,GI50,[16],17.9 µM
same,TGI,[16],> 100 µM
same,CC50,[16]; [28],> 100 µM
same,GI50,[17],4.17 µM
same,TGI,[17],18.9 µM
same,CC50,[17]; [28],62.2 µM
same,GI50,[18],15.7 µM
same,TGI,[18],65.9 µM
same,CC50,[18]; [28],> 100 µM
same,GI50,[19],14 µM
same,TGI,[19],> 100 µM
same,CC50,[19]; [28],> 100 µM
same,GI50,[20],3.94 µM
same,TGI,[20],16.5 µM
same,CC50,[20]; [28],49.8 µM
same,GI50,[21],7.19 µM
same,TGI,[21],91.5 µM
same,CC50,[21]; [28],> 100 µM
same,GI50,[22],2.41 µM
same,TGI,[22],15.3 µM
same,CC50,[22]; [28],54.2 µM
same,GI50,[23],5.25 µM
same,TGI,[23],21.2 µM
same,CC50,[23]; [28],64.9 µM
same,GI50,[24],77.1 µM
same,TGI,[24],> 100 µM
same,CC50,[24]; [28],> 100 µM
same,GI50,[25],3.6 µM
same,TGI,[25],24.7 µM
same,CC50,[25]; [28],> 100 µM
same,GI50,[26],> 100 µM
same,TGI,[26],> 100 µM
same,CC50,[26]; [28],> 100 µM
same,GI50,[27],6.18 µM
same,TGI,[27],41.2 µM
same,CC50,[27]; [28],> 100 µM

# Source: ChEMBL document CHEMBL1154686, “Pyrazoline bearing benzimidazoles: search for anticancer agent” (2010)
